From ChEMBL document CHEMBL1125265, “FTIR spectral study of intramolecular hydrogen bonding in thromboxane A2 receptor antagonist S-145 and related compounds. 3. Conformation and activity of S-145 analogues” (J Med Chem, 1991) come the findings set out here.

Structures are written as SMILES.

Holding throughout (format): functional
The species entered for assay [1] is Oryctolagus cuniculus. Nature of the assay: In vitro inhibitory concentration measured against U-46,619 (1 uM) induced aggregation of washed platelets (WP) in rabbit.
The species entered for assay [2] is Oryctolagus cuniculus. The experiment in a line: In vitro inhibitory concentration measured against U-46,619 (1 uM) induced aggregation of washed platelets (WP) in rabbit; N-Negative.
For assay [3], the species on record is Rattus norvegicus. Nature of the assay: In vitro inhibitory concentration measured against U-46,619 (30 nM) induced contraction for rat aorta.
The species entered for assay [4] is Rattus norvegicus. Nature of the assay: In vitro inhibitory concentration measured against collagen ([…]) induced aggregation of washed platelets (WP) in rat. An outline of the steps:
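Rat washed platelets; aggregation triggered with collagen at 4 µg/mL; inhibitory concentration reported as IC50, following a procedure from earlier work.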

For the compound `O=C(O)COc1ccc(CCNS(=O)(=O)c2ccccc2)cc1` [SULOTROBAN], in the assay filed under Oryctolagus cuniculus [1], the IC50 (usually the concentration that inhibits the measured activity by half) worked out at 300 nM.
With `CCCCCCC(O)CCCCCCCCCCC(=O)O` (configuration not stated), in the assay filed under Oryctolagus cuniculus [2], the 50% inhibitory concentration (IC50) entry is “Negative”.
On to `O=C(O)CCCCCCCNS(=O)(=O)c1ccccc1`, for which the values for the IC50 in the assay filed under Rattus norvegicus [3], in the assay filed under Oryctolagus cuniculus [1] and in the assay listed under Rattus norvegicus [4] were 2800 nM, 700 nM and 290 nM, respectively.
For the compound `O=C(O)CCC/C=C\CCCNS(=O)(=O)c1ccccc1`, the IC50 in the assay filed under Oryctolagus cuniculus [1] turned out to be 48 nM; in the assay filed under Rattus norvegicus [4], 41 nM.
With `O=C(O)CCCCCCNS(=O)(=O)c1ccccc1`, the results for the 50% inhibitory concentration (IC50) in the assay listed under Rattus norvegicus [3], in the assay listed under Oryctolagus cuniculus [1] and in the assay listed under Rattus norvegicus [4] were 55300 nM, more than 10000 nM and 11600 nM, respectively.
The like results for `O=C(O)CCCCCCCCNS(=O)(=O)c1ccccc1` were, in that order, 1600 nM, 400 nM and 410 nM.
Turning to `O=C(O)CCCCCCCCCCCNS(=O)(=O)c1ccccc1`, the results for the IC50 in the assay listed under Rattus norvegicus [3], in the assay listed under Oryctolagus cuniculus [1] and in the assay filed under Rattus norvegicus [4] were 6400 nM, more than 10000 nM and 3480 nM, respectively.
On to `O=C(O)CCCCNS(=O)(=O)c1ccccc1`, for which the figures for the IC50 in the assay listed under Rattus norvegicus [3], in the assay listed under Oryctolagus cuniculus [2] and in the assay listed under Rattus norvegicus [4] were more than 140000 nM, “Negative” and more than 14500 nM, respectively.
Turning to `O=C(O)CCCCCCCCCCNS(=O)(=O)c1ccccc1`, the concentration for half-maximal inhibition (IC50) in the assay listed under Rattus norvegicus [3] stood at 4600 nM; in the assay filed under Oryctolagus cuniculus [1], 10000 nM; in the assay listed under Rattus norvegicus [4] it was 4350 nM.
Regarding `O=C(O)CCCNS(=O)(=O)c1ccccc1`, the IC50 in the assay listed under Rattus norvegicus [3] was more than 140000 nM; in the assay filed under Oryctolagus cuniculus [2] it was “Negative”; in the assay filed under Rattus norvegicus [4], more than 14500 nM.
For the compound `O=C(O)CCCCCCCCCCCO`, the 50% inhibitory concentration (IC50) result in the assay listed under Oryctolagus cuniculus [2] is listed as “Negative”.
Regarding `O=C(O)CCC/C=C\C[C@@H]1C(NS(=O)(=O)c2ccccc2)C2CC[C@@H]1C2` (some centres not stated), the values for the IC50 in the assay listed under Rattus norvegicus [3], in the assay listed under Oryctolagus cuniculus [1] and in the assay listed under Rattus norvegicus [4] were 1.4 nM, 6 nM and 2.9 nM, respectively.
With `O=C(O)CCCCCNS(=O)(=O)c1ccccc1`, the IC50 in the assay filed under Rattus norvegicus [3] was more than 140000 nM; in the assay listed under Oryctolagus cuniculus [2] it was “Negative”; in the assay listed under Rattus norvegicus [4], more than 14500 nM.
